Data on 10 compounds can be found in ChEMBL document CHEMBL1255177, “Search for influence of spatial properties on affinity at α1-adrenoceptor subtypes for phenylpiperazine derivatives of phenytoin” (Bioorg Med Chem Lett, 2010).

In experiment [1] the target is T1, Alpha-1D adrenergic receptor (Rattus norvegicus, UniProt P23944).
T1 sequence (P23944 whole entry): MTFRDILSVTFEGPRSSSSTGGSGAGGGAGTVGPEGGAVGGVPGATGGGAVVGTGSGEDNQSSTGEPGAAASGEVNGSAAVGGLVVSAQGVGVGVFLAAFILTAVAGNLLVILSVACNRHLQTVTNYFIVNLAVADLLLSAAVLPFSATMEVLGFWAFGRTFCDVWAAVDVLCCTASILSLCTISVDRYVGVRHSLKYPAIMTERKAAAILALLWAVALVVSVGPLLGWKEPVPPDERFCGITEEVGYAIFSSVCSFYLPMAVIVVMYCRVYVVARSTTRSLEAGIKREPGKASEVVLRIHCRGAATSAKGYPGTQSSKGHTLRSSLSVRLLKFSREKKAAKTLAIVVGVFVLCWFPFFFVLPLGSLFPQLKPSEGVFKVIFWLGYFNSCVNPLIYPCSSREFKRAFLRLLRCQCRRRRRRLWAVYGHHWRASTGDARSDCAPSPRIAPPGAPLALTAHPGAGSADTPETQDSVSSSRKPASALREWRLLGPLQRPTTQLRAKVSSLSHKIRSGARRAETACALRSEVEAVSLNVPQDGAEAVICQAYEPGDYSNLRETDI
The experiment is described as follows: Antagonist activity at adrenergic Alpha-1D receptor in rat aorta. Format: functional, tissue-based. As to conditions: read-out: pA2 (converted). In a few lines:
(§1)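 Isolated tissues: guinea pig spleen (α1B), rat aorta (α1D), rat tail artery (α1A). Two cumulative noradrenaline concentration-response curves per tissue, 60 min apart, without then with antagonist. Apparent pA2 = −log[B] + log(r − 1), where r is the ratio of agonist EC50 with and without antagonist. EC50 taken at the curve midpoint. Means ± SEM, 4–8 separate experiments.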

The target of experiment [2] is Alpha-1B adrenergic receptor (Cavia porcellus). Put plainly: Antagonist activity at adrenergic Alpha-1B receptor in guinea pig spleen. As to conditions: read-out: pA2 (converted).
Experiment [3] addresses Alpha-1 adrenergic receptor (Rattus norvegicus). Put plainly: Binding affinity to adrenergic alpha1 receptor in rat brain.
The target in experiment [4] is T2, Alpha-1A adrenergic receptor (Rattus norvegicus, UniProt P43140).
T2 sequence (P43140 whole entry): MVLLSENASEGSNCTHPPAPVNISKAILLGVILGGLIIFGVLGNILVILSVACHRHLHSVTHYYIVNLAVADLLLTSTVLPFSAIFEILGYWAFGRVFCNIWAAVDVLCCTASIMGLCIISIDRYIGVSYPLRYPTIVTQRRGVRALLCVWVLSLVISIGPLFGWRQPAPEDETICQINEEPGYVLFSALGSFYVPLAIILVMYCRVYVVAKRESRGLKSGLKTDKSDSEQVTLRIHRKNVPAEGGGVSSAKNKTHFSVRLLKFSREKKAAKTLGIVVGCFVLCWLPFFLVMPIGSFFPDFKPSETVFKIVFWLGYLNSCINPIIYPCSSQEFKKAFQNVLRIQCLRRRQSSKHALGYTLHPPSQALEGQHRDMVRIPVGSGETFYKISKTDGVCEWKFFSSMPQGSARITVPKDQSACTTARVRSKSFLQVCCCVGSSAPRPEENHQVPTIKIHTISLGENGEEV
Put plainly: Antagonist activity at adrenergic alpha1A receptor in rat tail artery. The experiment is classed as functional, tissue-based. The settings on record: read-out: pA2 (converted). In a few lines:
as §1

The Ki is the equilibrium dissociation constant of an inhibitor or competing ligand from its target. A lower Ki goes with tighter binding.

In the case of `CCOC(=O)C(C)N1C(=O)N(CC(O)CN2CCN(c3ccccc3OC)CC2)C(c2ccccc2)(c2ccccc2)C1=O` (centres undefined), the Kb in experiment [1] was 70.8 nM. As for `CN1C(=O)N(CC(O)CN2CCN(c3ccccc3F)CC2)C(c2ccccc2)(c2ccccc2)C1=O` (centres undefined), the figures for the Kb in experiment [2], in experiment [1] and in experiment [4] were 1820 nM, 245 nM and 891 nM, respectively. This compound had a Ki in experiment [3] of 562 nM. With `COC(=O)CN1C(=O)N(CC(O)CN2CCN(c3ccccc3)CC2)C(c2ccccc2)(c2ccccc2)C1=O` (centres undefined), the Kb in experiment [1] is 4370 nM. On the same count and under the same terms, the figure for `COc1ccccc1N1CCN(CC(O)CN2C(=O)NC(=O)C2(c2ccccc2)c2ccccc2)CC1` (centres undefined) is 112 nM; for `CCOC(=O)CN1C(=O)N(CC(O)CN2CCN(c3ccccc3OC)CC2)C(c2ccccc2)(c2ccccc2)C1=O` (centres undefined) it is 1350 nM; for `CCOc1ccccc1N1CCN(CC(O)CN2C(=O)N(C(C)C(=O)OC)C(=O)C2(c2ccccc2)c2ccccc2)CC1` (centres undefined) it is 269 nM. On the same count and under the same terms, the figure for `COc1ccccc1N1CCN(CC(O)CN2C(=O)N(C)C(=O)C2(c2ccccc2)c2ccccc2)CC1` (centres undefined) is 141 nM. Still for that read-out and setting: the figure for `CCOc1ccccc1N1CCN(CC(O)CN2C(=O)N(C)C(=O)C2(c2ccccc2)c2ccccc2)CC1` (centres undefined) is 195 nM.

Turning to `COC(=O)C(C)N1C(=O)N(CC(O)CN2CCN(c3ccccc3OC)CC2)C(c2ccccc2)(c2ccccc2)C1=O` (centres undefined), the Kb in experiment [2] is 851 nM; in experiment [1] it was 347 nM; in experiment [4], 155 nM. Moreover, affinity in experiment [3] was put at a Ki of 105 nM. The matching figures for `COC(=O)CN1C(=O)N(CC(O)CN2CCN(c3ccccc3OC)CC2)C(c2ccccc2)(c2ccccc2)C1=O` (centres undefined): 1260 nM, 295 nM, 224 nM and 200 nM.
